According to ChEMBL document CHEMBL4725393, “Prodrug Strategies to Improve the Solubility of the HCV NS5A Inhibitor Pibrentasvir (ABT-530)” (J Med Chem, 2020):
Converted amounts (≈) assume the structure as drawn.

What was measured:
[1] = Cmax in CD1 mouse assessed as pibrentasvir1 level at 6 mg/kg, po measured up to 24 hrs; format: ADME, organism-based; set-up: route oral, dose 6 mg/kg, time <=24; settings: in vivo
Method in brief: (§1)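 CD-1 mice with free access to food and water received an oral gavage of prodrug or PIB at 10 mL/kg in 0.2% HPMC. The dose was adjusted for prodrug MW to equal 6 mg/kg PIB. K2EDTA blood was drawn at 0.25, 0.5, 1, 3, 6, 9, 12 and 24 h. Plasma was spun at 3200 x g for 5 min at ~4°C and stored below -15°C. PIB and prodrug were measured; AUC in ng·h/mL, Cmax in ng/mL.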

[2] = AUC in CD1 mouse assessed as pibrentasvir1 level at 6 mg/kg, po measured up to 24 hrs; format: ADME, organism-based; set-up: route oral, dose 6 mg/kg, time <=24; settings: in vivo; method in brief: as §1
[3] = Stability of compound at pH 7.4 assessed as prodrug remaining level at 125 ug/ml incubated for 3 hrs by HPLC analysis; format: physicochemical; settings: buffer, pH 7.4, 3 h, at 125 µg/mL
[4] = Solubility in FeSSIF at pH 5; format: physicochemical
Method in brief: (§2)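 For equilibrium solubility, excess solid was added to 3–4 mL of medium, in triplicate. Suspension pH was read after equilibration. Solids were removed by centrifugation at 4000 rpm at 25 °C, and the supernatant was passed through a 0.45 µm filter, discarding the first 2 mL. The filtrate was quantified by HPLC against standard curves.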

[5] = Equilibrium solubility of compound at pH 7.4 incubated for 24 to 48 hrs by HPLC analysis; format: physicochemical; settings: buffer, time 24-48 hrs; method in brief: as §2
[6] = AUC in beagle dog assessed as pibrentasvir1 level at 40 mg, po measured up to 24 hrs; format: ADME, organism-based, Canis lupus familiaris; set-up: route oral, dose 40 mg, time <=24; settings: in vivo
Method in brief: (§3)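 The dose equalled 40 mg PIB after adjustment for prodrug MW. Food was returned at 12 h. K2EDTA plasma was sampled at 0.25–24 h. Cmax is in ng/mL and AUC in ng·h/mL.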

[7] = Equilibrium solubility of compound at pH 1 incubated for 24 to 48 hrs by HPLC analysis; format: physicochemical; settings: buffer, time 24-48 hrs; method in brief: as §2
[8] = Stability of compound at pH 1 assessed as prodrug remaining level at 125 ug/ml incubated for 24 hrs by HPLC analysis; format: physicochemical; settings: buffer, pH 1, 24 h, at 125 µg/mL
Method in brief: (§4)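 A DMSO stock of about 1.25 mg/mL was diluted into 0.1 N HCl (pH 1) or 50 mM phosphate buffer (pH 7.4), giving final concentrations of ~125 µg/mL prodrug and 10% DMSO. The solution was filtered and held at 37 °C in the HPLC autosampler, with injections at several times over 24 h. Percent remaining was calculated from prodrug peak area relative to t0.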

[9] = Stability of compound at pH 7.4 assessed as prodrug remaining level at 125 ug/ml incubated for 24 hrs by HPLC analysis; format: physicochemical; settings: buffer, pH 7.4, 24 h, at 125 µg/mL; method in brief: as §4
[10] = Cmax in beagle dog assessed as pibrentasvir1 level at 40 mg, po measured up to 24 hrs; format: ADME, organism-based, Canis lupus familiaris; set-up: route oral, dose 40 mg, time <=24; settings: in vivo; method in brief: as §3
[11] = Half life of compound at pH 7.4 at 125 ug/ml at 37 degC by HPLC analysis; format: physicochemical; settings: dose 125 µg/ml
[12] = AUC in cynomolgus monkey at 2 mg/kg, po measured up to 12 hrs; format: ADME, organism-based, Macaca fascicularis; set-up: route oral, dose 2 mg/kg, time <=12; settings: in vivo
Method in brief: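 Female cynomolgus monkeys were fasted overnight and dosed by gastric intubation with a suspension in 0.5% HPMC at 0.5 mL/kg. The dose was MW-adjusted to 2 mg/kg PIB equivalent, and food was returned at 4 h. Plasma was collected at intervals up to 12 h and assayed for PIB and prodrug to give AUC in ng·h/mL.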

[13] = AUC in CD1 mouse at 6 mg/kg, po measured up to 24 hrs; format: ADME, organism-based; set-up: route oral, dose 6 mg/kg, time <=24; settings: in vivo; method in brief: as §1
[14] = Lipophilicity, logD of compound; format: physicochemical; settings: octanol/water
[15] = Aqueous solubility of compound at pH 7; format: physicochemical
[16] = Protein binding in human plasma; format: ADME, cell-free; settings: read-out: PPB (converted)
[17] = Apparent permeability in MDCK cells; format: ADME, cell-based, Canis lupus familiaris; settings: dog
[18] = Aqueous solubility of compound at pH 2; format: physicochemical
[19] = Permeability by PAMPA; format: ADME
[20] = Cmax in CD1 mouse at 3 mg/kg, po measured up to 24 hrs; format: ADME, organism-based; set-up: route oral, dose 3 mg/kg, time <=24; settings: in vivo
Method in brief: (§5)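 CD-1 mice, fed ad libitum, were dosed orally at a prodrug-MW-adjusted dose equal to 3 mg/kg PIB, as a solution or suspension. Serial K2EDTA blood samples were taken from 0.25 to 24 h. Plasma was separated by centrifugation and kept frozen. PIB and prodrug levels were reported as Cmax (ng/mL) and AUC (ng·h/mL).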

[21] = Cmax in beagle dog at 40 mg, po measured up to 24 hrs; format: ADME, organism-based, Canis lupus familiaris; set-up: route oral, dose 40 mg, time <=24; settings: in vivo; method in brief: as §3
[22] = Cmax in beagle dog at 40 mg, po dosed as phase 2 tablet measured up to 24 hrs; format: ADME, organism-based, Canis lupus familiaris; set-up: route oral, dose 40 mg, time <=24; settings: in vivo
Method in brief: (§6)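 Fasted beagle dogs received the 40 mg phase 2 PIB tablet (amorphous drug in polymer support), crushed for dosing.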

[23] = AUC in beagle dog at 40 mg, po dosed as phase 2 tablet measured up to 24 hrs; format: ADME, organism-based, Canis lupus familiaris; set-up: route oral, dose 40 mg, time <=24; settings: in vivo; method in brief: as §6
[24] = AUC in beagle dog at 40 mg, po measured up to 24 hrs; format: ADME, organism-based, Canis lupus familiaris; set-up: route oral, dose 40 mg, time <=24; settings: in vivo; method in brief: as §3
[25] = AUC in CD1 mouse at 3 mg/kg, po measured up to 24 hrs; format: ADME, organism-based; set-up: route oral, dose 3 mg/kg, time <=24; settings: in vivo; method in brief: as §5

Row | SMILES | Cmax [1] [ng/mL] | AUC [2] [ng·h/mL] | solubility [4] [µg/mL] | solubility thermodynamic [5] [µg/mL] | AUC [6] [ng·h/mL] | solubility thermodynamic [7] [µg/mL] | Stabilty [8] [%] | Stabilty [9] [%] | Cmax [10] [ng/mL] | AUC at 12 h [12] [ng·h/mL] | AUC at 24 h [13] [ng·h/mL] | logD [14] | solubility [15] [µg/mL] | fraction unbound [16] | Papp [17] [×10⁻⁶ cm/s] | solubility [18] [µg/mL] | further results
1 | COC(=O)N[C@H](C(=O)N1CCC[C@H]1c1nc2cc(F)c([C@H]3CC[C@H](c4cc5nc([C@@H]6CCCN6C(=O)[C@@H](NC(=O)OC)[C@@H](C)OC)n(C(=O)OCCCOP(=O)(O)O)c5cc4F)N3c3cc(F)c(N4CCC(c5ccc(F)cc5)CC4)c(F)c3)cc2[nH]1)[C@@H](C)OC | 26 | 456 | > 1000 | 631 (≈ 487 µM) | 2140 | 23 (≈ 17.8 µM) | 54 | < 1 | 196 | – | – | – | – | – | – | – | Stabilty [3]: < 20%
2 | COC(=O)N[C@H](C(=O)N1CCC[C@H]1c1nc2cc(F)c([C@H]3CC[C@H](c4cc5nc([C@@H]6CCCN6C(=O)[C@@H](NC(=O)OC)[C@@H](C)OC)n(COC(=O)Cc6ccc(OP(=O)(O)O)cc6)c5cc4F)N3c3cc(F)c(N4CCC(c5ccc(F)cc5)CC4)c(F)c3)cc2[nH]1)[C@@H](C)OC | 905 | 16100 | > 1000 | 135 (≈ 99.5 µM) | 1920 | 45 (≈ 33.2 µM) | 74 | 71 | 155 | 197 | – | – | – | – | – | – | half-life at 125 ug/ml [11]: > 24 h
3 | COC(=O)N[C@H](C(=O)N1CCC[C@H]1c1nc2cc(F)c([C@H]3CC[C@H](c4cc5nc([C@@H]6CCCN6C(=O)[C@@H](NC(=O)OC)[C@@H](C)OC)n(COC(=O)[C@@H](NC(=O)/C=C/C(=O)O)C(C)C)c5cc4F)N3c3cc(F)c(N4CCC(c5ccc(F)cc5)CC4)c(F)c3)cc2[nH]1)[C@@H](C)OC | 15 | 231 | 542 (≈ 404 µM) | < 0.2 | – | 203 (≈ 151 µM) | 97 | 67 | – | – | 354 | – | – | – | – | – | –
4 | CC(C)(C)[C@@H]1NC(=O)O[C@@H]2CCC[C@H]2OC/C=C/C(F)(F)c2nc3ccccc3nc2O[C@@H]2C[C@@H](C(=O)N[C@]3(C(=O)NS(=O)(=O)C4(C)CC4)C[C@H]3C(F)F)N(C2)C1=O [GLECAPREVIR] | – | – | 40 (≈ 47.7 µM) | – | – | – | – | – | – | – | – | 2.5 | 300 (≈ 358 µM) | 0.025 | 1.4 | < 100 | Papp [19]: 5.2 ×10⁻⁶ cm/s
5 | COC(=O)N[C@H](C(=O)N1CCC[C@H]1c1nc2cc([C@H]3CC[C@H](c4cc5nc([C@@H]6CCCN6C(=O)[C@@H](NC(=O)OC)[C@@H](C)OC)[nH]c5cc4F)N3c3cc(F)c(N4CCC(c5ccc(F)cc5)CC4)c(F)c3)c(F)cc2[nH]1)[C@@H](C)OC [PIBRENTASVIR] | 408 | 6720 | 169 (≈ 152 µM) | < 0.1 | 3860 | 422 (≈ 379 µM) | – | – | 339 | 166 | 6720 | 5.7 | < 0.1 | < 0.001 | < 1 | 420 (≈ 377 µM) | Cmax [20]: 280 ng/mL; Cmax [21]: 339 ng/mL; Cmax [22]: 239 ng/mL; AUC [23]: 2730 ng·h/mL; AUC at 24 h [24]: 3860 ng·h/mL; AUC at 24 h [25]: 5170 ng·h/mL
